Assays:
Type in all cases: functional
Candida albicans [1] = test: Antifungal activity against Candida albicans ATCC 10231 assessed as growth inhibition at 250 ug/ml after 48 hrs by broth microdilution method; details: ATCC 10231, 48 h
In short: (§1)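 CLSI M27-A3 broth microdilution in RPMI-1640. Compound stocks were made in DMSO (final at most 1%) and tested at final levels of 250 to 0.98. Inoculum was 1–5 × 10^3 CFU/mL, incubated 48 h at 30 °C in a moist, dark chamber. Growth and sterility control wells were included.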

Candida albicans [2] = test: Antifungal activity against Candida albicans ATCC 10231 assessed as growth inhibition at 125 ug/ml after 48 hrs by broth microdilution method; details: ATCC 10231, 48 h; in short: as §1
Candida albicans [3] = test: Antifungal activity against Candida albicans ATCC 10231 assessed as growth inhibition at 62.5 ug/ml after 48 hrs by broth microdilution method; details: ATCC 10231, 48 h; in short: as §1
Candida albicans [4] = test: Antifungal activity against Candida albicans ATCC 10231 assessed as growth inhibition at 31.25 ug/ml after 48 hrs by broth microdilution method; details: ATCC 10231, 48 h; in short: as §1
Candida albicans [5] = test: Antifungal activity against Candida albicans ATCC 10231 assessed as growth inhibition at 15.62 ug/ml after 48 hrs by broth microdilution method; details: ATCC 10231, 48 h; in short: as §1
Candida albicans [6] = test: Antifungal activity against Candida albicans ATCC 10231 assessed as growth inhibition at 7.81 ug/ml after 48 hrs by broth microdilution method; details: ATCC 10231, 48 h; in short: as §1
Candida albicans [7] = test: Antifungal activity against Candida albicans ATCC 10231 assessed as growth inhibition at 3.9 ug/ml after 48 hrs by broth microdilution method; details: ATCC 10231, 48 h; in short: as §1
Cryptococcus neoformans [8] = test: Antifungal activity against Cryptococcus neoformans ATCC 32264 assessed as growth inhibition at 250 ug/ml after 48 hrs by broth microdilution method; details: ATCC 32264, 48 h; in short: as §1
Cryptococcus neoformans [9] = test: Antifungal activity against Cryptococcus neoformans ATCC 32264 assessed as growth inhibition at 125 ug/ml after 48 hrs by broth microdilution method; details: ATCC 32264, 48 h; in short: as §1
Cryptococcus neoformans [10] = test: Antifungal activity against Cryptococcus neoformans ATCC 32264 assessed as growth inhibition at 62.5 ug/ml after 48 hrs by broth microdilution method; details: ATCC 32264, 48 h; in short: as §1
Cryptococcus neoformans [11] = test: Antifungal activity against Cryptococcus neoformans ATCC 32264 assessed as growth inhibition at 31.25 ug/ml after 48 hrs by broth microdilution method; details: ATCC 32264, 48 h; in short: as §1
Cryptococcus neoformans [12] = test: Antifungal activity against Cryptococcus neoformans ATCC 32264 assessed as growth inhibition at 15.62 ug/ml after 48 hrs by broth microdilution method; details: ATCC 32264, 48 h; in short: as §1
Cryptococcus neoformans [13] = test: Antifungal activity against Cryptococcus neoformans ATCC 32264 assessed as growth inhibition at 7.81 ug/ml after 48 hrs by broth microdilution method; details: ATCC 32264, 48 h; in short: as §1
Cryptococcus neoformans [14] = test: Antifungal activity against Cryptococcus neoformans ATCC 32264 assessed as growth inhibition at 3.9 ug/ml after 48 hrs by broth microdilution method; details: ATCC 32264, 48 h; in short: as §1

Nc1nc(N)c2c(n1)NC(c1sc(Cl)nc1Cl)CC(c1ccc3c(c1)OCO3)=N2 (stereo not drawn)
inhibition at 250 µg/mL (Candida albicans [1]): 56.8%
inhibition at 125 µg/mL (Candida albicans [2]): 48.1%
inhibition at 62.5 µg/mL (Candida albicans [3]): 41.6%
inhibition at 31.25 µg/mL (Candida albicans [4]): 24.3%
inhibition at 15.62 µg/mL (Candida albicans [5]): 0%
inhibition at 7.81 µg/mL (Candida albicans [6]): 0%
inhibition at 3.9 µg/mL (Candida albicans [7]): 0%
inhibition at 250 µg/mL (Cryptococcus neoformans [8]): 58.5%
inhibition at 125 µg/mL (Cryptococcus neoformans [9]): 36.9%
inhibition at 62.5 µg/mL (Cryptococcus neoformans [10]): 19.5%
inhibition at 31.25 µg/mL (Cryptococcus neoformans [11]): 7.07%
inhibition at 15.62 µg/mL (Cryptococcus neoformans [12]): 5.35%
inhibition at 7.81 µg/mL (Cryptococcus neoformans [13]): 3.92%
inhibition at 3.9 µg/mL (Cryptococcus neoformans [14]): 0%

Nc1nc(N)c2c(n1)NC(c1sc(Cl)nc1Cl)CC(c1ccc(F)cc1)=N2 (stereo not drawn)
inhibition at 250 µg/mL (Candida albicans [1]): 59.9%
inhibition at 125 µg/mL (Candida albicans [2]): 51.7%
inhibition at 62.5 µg/mL (Candida albicans [3]): 43.3%
inhibition at 31.25 µg/mL (Candida albicans [4]): 21.3%
inhibition at 15.62 µg/mL (Candida albicans [5]): 17.9%
inhibition at 7.81 µg/mL (Candida albicans [6]): 0%
inhibition at 3.9 µg/mL (Candida albicans [7]): 0%
inhibition at 250 µg/mL (Cryptococcus neoformans [8]): 25.5%
inhibition at 125 µg/mL (Cryptococcus neoformans [9]): 24.6%
inhibition at 62.5 µg/mL (Cryptococcus neoformans [10]): 12.8%
inhibition at 31.25 µg/mL (Cryptococcus neoformans [11]): 11%
inhibition at 15.62 µg/mL (Cryptococcus neoformans [12]): 7.17%
inhibition at 7.81 µg/mL (Cryptococcus neoformans [13]): 5.01%
inhibition at 3.9 µg/mL (Cryptococcus neoformans [14]): 3.83%

— ChEMBL document CHEMBL3407460, “Synthesis of novel thiazole-based 8,9-dihydro-7H-pyrimido[4,5-b][1,4]diazepines as potential antitumor and antifungal agents” (2015)
